Screening data as filed in PubChem.
In the library only some 2.1% were active in any assay of this set; here they are far more common.
C2C12 statin: protects C2C12 myotubes from simvastatin toxicity | rescue of ATP level, % at 7.49 µM | ATP luminescence, 48 h; scaled: DMSO 0, geranylgeraniol control 100 | actives 0.78% (n = 330,000);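 active = mean ATP rescue above about 67%, or every replicate alone reaching that limit, limit read from the data, passing the limit was not always enough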;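 also: myotubes were challenged with 10 µM simvastatin during compound exposure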
DENV2 CPE: DENV2-induced cell death inhibition | DENV2-infected cells, cytopathic effect rescue, plate reader | CPE inhibition, % at 9.99 µM | actives 1.7% (n = 350,000) | AID 651640; in the data active = CPE inhibition above about 20%, passing the limit was not always enough; tested in BHK-21 cells
Cneo AK release: causes C. neoformans cell lysis | adenylate kinase release luminescence, 4 h; normalised: neutral wells 0, clomiphene wells 100 | lysis activity, % at 15 µM | AID 651654 | actives 0.2% (n = 360,000);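 active = mean lysis activity across replicates of at least 80%, whatever share of replicates individually reach that level; inactive = mean lysis activity below 80%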
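Test system: log-phase Cryptococcus neoformans yeast cells; Quantity: yeast cell density of 5 × 10^6 cells/mL; Buffer or medium: YPD; Doses: single compound concentration per well; Timing: 4 h at 37 °C static, read 1 h later; Measured by: AK luminescence; Read-out basis: lysis from increased AK signal; Control set: Clomiphene as positive control.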
XiGFP reactiv: X-chromosome reactivation activator | activation, % at 7.58 µM | XiGFP mouse fibroblasts, % GFP-positive cells imaging, 3 d; cells co-treated with 5-aza-dC sensitizer; scaled so ellipticine positive control = 100% | actives 0.055% (n = 360,000) | AID 743238;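 active = mean normalized replicate activation at least 10% and every replicate at or above 10%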
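System: 68-5-11 XiGFP fibroblast line | Buffer or medium: DMEM containing 5-aza-dC | Compound: Single point | Times: Compounds 3 days, fix/stain 15 min at room temperature | Benchmarks: Positive control ellipticine, 6 µM final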
Large screens that a line does not name were inactive.

CN(C)S(=O)(=O)c1cccc(NC(=O)CSc2nc3c(cc2C#N)C(=O)CC(C)(C)C3)c1	none (no result: C2C12 statin, Cneo AK release)
O=C(c1ccc2c(c1)OCO2)N1CC2(C1)[C@H](c1ccccc1)[C@@H](CO)N2C(=O)C1CCC1	DENV2 CPE 43.5 (no result: C2C12 statin, Cneo AK release)
COc1ccc2o/c(=N\O)c(C(=O)Nc3ccc(C)cc3)cc2c1	DENV2 CPE 25.2 (no result: C2C12 statin, Cneo AK release)
CCCC(=O)Nc1ccc2c(c1)C(=O)N(C)C[C@H](OC)[C@H](C)CN(Cc1ccc(-c3ccccn3)cc1)[C@@H](C)CO2	DENV2 CPE 28.3
CC(=O)c1ccc(NC(=O)c2ccc(NC(=O)CCS(=O)(=O)c3cccs3)cc2)cc1	none (no result: DENV2 CPE)
CO[C@H]1CN(C)C(=O)c2cc(NC(=O)c3ccc4c(c3)OCO4)ccc2OC[C@@H](C)NC[C@@H]1C	none
C[C@H](CO)N1C[C@H](C)[C@@H](CN(C)C(=O)Nc2cccc(F)c2)Oc2ncc(C#CCN(C)C)cc2C1=O	none
C[C@H](CO)N1C[C@H](C)[C@H](CN(C)S(=O)(=O)c2ccc(F)cc2)OCCCC[C@H](C)Oc2ccc(NC(=O)CCCN(C)C)cc2C1=O	DENV2 CPE 34 (no result: C2C12 statin)
C[C@@H]1CN([C@H](C)CO)C(=O)c2cccc(NC(=O)c3ccc(-c4nccs4)cc3)c2O[C@H]1CN(C)S(=O)(=O)c1cn(C)cn1	none (no result: C2C12 statin)
CN1C(C(=O)NCCc2cccs2)CC2Cn3c(nc4cc(Cl)c(Cl)cc43)C21 (stereo not given)	DENV2 CPE 80
O=C(Nc1cccc(S(=O)(=O)C(F)F)c1)c1ccc(S(=O)(=O)N2CCOCC2)cc1	C2C12 statin 95 (no result: DENV2 CPE, XiGFP reactiv)
COc1ccc(CN(C)C[C@@H]2Oc3ccc(NS(=O)(=O)c4ccc(F)cc4)cc3CC(=O)N([C@H](C)CO)C[C@H]2C)cc1	C2C12 statin 75
CN(C)S(=O)(=O)c1ccc(Cl)c(NC(=O)CSc2nc3c(cc2C#N)C(=O)CC(C)(C)C3)c1	DENV2 CPE 31 (no result: C2C12 statin)
O=C(NC1CCCC1)C(c1ccsc1)N(Cc1ccco1)C(=O)Cc1cccs1 (stereo not given)	C2C12 statin 118.1 (no result: DENV2 CPE, XiGFP reactiv)
CCc1nc(SCc2ccc(Cl)cc2)n[nH]1	none (no result: C2C12 statin, Cneo AK release)
CN1C(=O)c2cc(NC(=O)Nc3ccc(Cl)cc3)ccc2OC[C@H]2O[C@@H](CC(=O)O)CC[C@H]21	none
COc1ccc(NC(=O)Nc2ccc3c(c2)CC(=O)N([C@H](C)CO)C[C@@H](C)[C@@H](CN(C)S(=O)(=O)c2cn(C)cn2)O3)cc1	none
COc1ccc2c3c(n(C)c2c1)[C@@H](CO)N(Cc1cc(F)ccc1F)CC31CN(C(=O)C2CC2)C1	DENV2 CPE 38 (no result: C2C12 statin, Cneo AK release)
Cc1nc2ccccc2c2oc(C(=O)NCCN3CCN(C)CC3)cc12	DENV2 CPE 22.3
Cc1nc(C(F)(F)F)ccc1C(=O)N1CCC1(C)C(=O)NS(=O)(=O)c1ccc(C#N)cc1 (stereo not given)	DENV2 CPE 31
COCCNC(=O)C1(C)CCN(C(=O)Cc2ccc(OC)c(OC)c2)C1 (stereo not given)	DENV2 CPE 22.0
CCSc1nnc(SCC(=O)NC2CCCCC2)s1	none
O=C([C@@H]1[C@@H](CO)[C@@H]2Cn3c(cccc3=O)[C@H]1N2Cc1cccc(Cl)c1)N1CCOCC1	Cneo AK release 97.9
C[C@H]1CN([C@@H](C)CO)C(=O)Cc2cc(NC(=O)Cc3cn(C)c4ccccc34)ccc2O[C@H]1CN(C)Cc1ccc(C(=O)O)cc1	none
NC(=S)N/N=C/c1ccc(-c2cc(Cl)ccc2Cl)o1	Cneo AK release 111 (no result: DENV2 CPE, XiGFP reactiv)
Cc1noc(C)c1S(=O)(=O)Nc1ccc2c(c1)C(=O)N([C@H](C)CO)C[C@@H](C)[C@@H](CN(C)S(=O)(=O)c1ccc(Cl)cc1)OCCCC[C@H](C)O2	C2C12 statin 101.2
Cc1noc(C)c1S(=O)(=O)Nc1ccc2c(c1)CC(=O)N([C@H](C)CO)C[C@@H](C)[C@H](CN(C)CC1CCCCC1)O2	none
O=C(C[C@@H]1CC[C@H]2[C@@H](COC[C@@H](O)CN2C(=O)c2cnccn2)O1)NCc1ccccc1	none
COCCNC(=O)C[C@@H]1CC[C@@H]2[C@H](COC[C@H](O)CN2S(=O)(=O)c2ccccc2F)O1	none
COCC(=O)Nc1ccc2c(c1)[C@H]1C[C@H](CC(=O)N3CCc4ccccc4C3)O[C@@H](CO)[C@H]1O2	none
C[C@@H]1CCCCO[C@H](CN(C)Cc2ccc(C(F)(F)F)cc2)[C@@H](C)CN([C@H](C)CO)C(=O)c2cc(NC(=O)c3ccccc3)ccc2O1	none (no result: C2C12 statin)
CCOc1ccccc1C(=O)n1nc(C)cc1C	C2C12 statin 114 (no result: DENV2 CPE, XiGFP reactiv)
Cc1ccc(S(=O)(=O)Nc2ccc3c(c2)CC(=O)N([C@H](C)CO)C[C@H](C)[C@@H](CN(C)Cc2ccc4c(c2)OCO4)O3)cc1	C2C12 statin 76
C[C@H]1CN([C@@H](C)CO)C(=O)c2cccc(NC(=O)Nc3cccc4ccccc34)c2O[C@H]1CN(C)C(=O)Nc1cccc2ccccc12	none (no result: C2C12 statin)
COc1ccc(S(=O)(=O)Nc2ccc3c(c2)CC(=O)N([C@H](C)CO)C[C@H](C)[C@@H](CN(C)Cc2ccc(Cl)c(Cl)c2)O3)cc1	C2C12 statin 201
CC(C)CC#Cc1cnc2c(c1)C(=O)N([C@H](C)CO)C[C@H](C)[C@@H](CN(C)C(=O)c1cccnc1)O2	none
O=C(CC1CC1)Nc1ccc2c(c1)[C@@H]1C[C@H](CC(=O)NC3CCCCC3)O[C@H](CO)[C@@H]1O2	none
CCS(=O)(=O)N1CCCCN2[C@H](C1)[C@H](c1ccc(-c3ccc(C#N)cc3)cc1)[C@@H]2CO	none
C[C@@H]1CN([C@H](C)CO)C(=O)Cc2cc(NS(=O)(=O)c3ccc(Cl)cc3)ccc2O[C@H]1CN(C)Cc1ccc(Cl)c(Cl)c1	C2C12 statin 91
C[C@H](CO)N1C[C@H](C)[C@H](CN(C)C)Oc2c(NC(=O)Nc3cccc4ccccc34)cccc2C1=O	DENV2 CPE 33.6 (no result: C2C12 statin, Cneo AK release)
CN1CCN(C(=O)C[C@H]2C[C@@H]3c4cc(NC(=O)Cc5ccncc5)ccc4O[C@@H]3[C@@H](CO)O2)CC1	none
COCC(=O)Nc1ccc2c(c1)OC[C@@H](C)N(Cc1cncnc1)C[C@@H](C)[C@H](OC)CN(C)C2=O	DENV2 CPE 22.3 (no result: C2C12 statin, Cneo AK release)
Cc1ccc(NS(=O)(=O)c2ccc(-n3cccn3)cc2)cc1C	C2C12 statin 164.1
Cc1ccnc(SCC(=O)N2CCCc3ccccc32)n1	none
COc1ccccc1CNC(=O)C[C@@H]1C[C@@H]2c3cc(NC(=O)Nc4ccccc4F)ccc3O[C@@H]2[C@H](CO)O1	Cneo AK release 103 (no result: DENV2 CPE)
O=S(=O)(c1cccc(F)c1)N1CC[C@@H]2[C@H](CO)Nc3ccc(C#Cc4ccccc4F)cc3[C@@H]21	DENV2 CPE 23.7
C[C@H](CO)N1C[C@H](C)[C@H](CN(C)C(=O)CN(C)C)Oc2ncc(C#Cc3ccccc3)cc2C1=O	DENV2 CPE 51
O=C(C[C@H]1C[C@@H]2c3cc(NC(=O)c4ccc5c(c4)OCO5)ccc3O[C@@H]2[C@@H](CO)O1)NCc1ccc(Cl)cc1	none
O=C(NC1CCC1)[C@H]1[C@H](CO)[C@H]2Cn3c(cccc3=O)[C@@H]1N2CC1CCCC1	DENV2 CPE 36.0 (no result: C2C12 statin, Cneo AK release)
Cn1nc(C(=O)NC2CCCCC2)c2c1-c1ccccc1SC2	none
Cc1noc(C)c1S(=O)(=O)N(C)C[C@H]1OCCCC[C@H](C)Oc2ccc(NC(=O)Nc3ccc4c(c3)OCO4)cc2C(=O)N([C@@H](C)CO)C[C@@H]1C	none (no result: C2C12 statin)
CCCCNC(=O)c1ccc(NS(=O)(=O)c2ccc3[nH]c(=O)[nH]c3c2)cc1	DENV2 CPE 22.7
CC[n+]1c(C=C2C=C(C)OC(C)=C2)sc2ccccc21	XiGFP reactiv 57 (no result: DENV2 CPE, Cneo AK release)
